Laboratory results from ChEMBL document CHEMBL1143811, “Bis-acridines as lead antiparasitic agents: structure-activity analysis of a discrete compound library in vitro” (Antimicrob Agents Chemother, 2007).
≈ marks a conversion by molar mass, not a printed value. Calls of active or inactive are those of the source. No cut-off for these calls is given here.

Assays:
Plasmodium falciparum [1] = assay: Antimicrobial activity against chloroquine-sensitive Plasmodium falciparum 3D7 after 72 hrs; format: functional, organism-based; settings: 3D7, 72 h
Plasmodium falciparum [2] = assay: Antimicrobial activity against chloroquine-resistant Plasmodium falciparum W2 after 72 hrs; format: functional, organism-based; settings: W2, 72 h
[3] = system: Trypanosoma brucei brucei; assay: Antimicrobial activity against Trypanosoma brucei brucei clone 427-221a after 48 hrs; format: functional, organism-based
Summary of the method: (§1)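 Bloodstream-form T. b. brucei in Baltz medium (~10^4/ml) and HL-60 cells in RPMI 1640 (~10^5/ml), both with 16.7% FBS, were exposed 48 h at 37°C in 5% CO2 to compound up to 10 µM in 1% final DMSO. Live cells were hemocytometer-counted, by motility (trypanosomes) or trypan blue exclusion (HL-60). EC50 was taken by regression versus DMSO cultures from three experiments. MIC was the lowest fully lethal concentration, judged microscopically.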

[4] = (§2) Cytotoxicity against human HL60 cells; format: cell-based, HL-60; settings: human, HL-60 cells; read-out: MIC; summary of the method: as §1
HL-60 = assay: as §2; format: cell-based; settings: Homo sapiens, HL-60; summary of the method: as §1
[5] = Selectivity index, ratio of EC50 for HL60 cells to EC50 for Trypanosoma brucei brucei clone 427-221a; format: functional, HL-60; summary of the method: as §1
[6] = Selectivity index, ratio of MIC for HL60 cells to MIC for Trypanosoma brucei brucei clone 427-221a; format: functional, HL-60; summary of the method: as §1
Leishmania donovani = assay: Antileishmanial activity against Leishmania donovani MHOM/SD/00/1S-2D promastigotes assessed as parasite death at 10 uM after 72 hrs; format: functional
Summary of the method: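 Promastigotes seeded at 1.5 x 10^5 cells/ml in medium 199 with 10% heat-inactivated FBS. Compound added at a final 10 µM, in triplicate, in sealed flasks at 27°C for up to 7 days. Aliquots taken daily and viability read by CellTiter-Glo luminescence. Result given as percent reduction in viability relative to DMSO-treated cultures. Controls were K11777 or amphotericin B at 10 µM.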

Leishmania major [7] = assay: Antileishmanial activity against Leishmania major MHOM/IL/81/FE/BNI amastigotes after 48 hrs; format: functional, organism-based
Summary of the method: (§3)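 Peritoneal macrophages from BALB/c mice (6-8 wk) adhered 2 h at 37°C, infected 24 h with stationary-phase L. major promastigotes at 10:1 parasite:macrophage, washed, then exposed 48 h to compound at 0.0001 to 10 µM. Intracellular amastigotes stained with acridine orange/ethidium bromide and counted by fluorescence microscopy; percent amastigotes cleared versus DMSO-treated cultures; three repeats.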

Schistosoma mansoni = assay: Antimicrobial activity against Schistosoma mansoni assessed as worm vitality at 6 uM after 4 hrs; format: functional, organism-based
Summary of the method: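 20-day-old worms were obtained by perfusion of BALB/c mice infected with 200 cercariae. About 20 worms/well were kept in Basch 169 with 10% bovine calf serum, preincubated 24 h at 37°C in 5% CO2, then exposed to 1, 3 or 6 µM. Vitality (feeding, flexing, gut peristalsis; death = nonmotile, shrunken, dark) was scored at 4 and 18 h in two experiments.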

Entamoeba histolytica = assay: Antimicrobial activity against Entamoeba histolytica HM1 IMSS trophozoites after 48 hrs; format: functional, organism-based; settings: 60 h, in the assay text read “60 hrs” for “48 hrs”
Summary of the method: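 Trophozoites were grown axenically in TYI-S-33 with 10% bovine adult serum and seeded at ~10^4 cells/well. Compound (range up to 10 µM) was added to 48-h log-phase cultures, then incubated 60 h at 37°C under anaerobic conditions. Viability was read by CellTiter-Glo luminescence. EC50 came from quadruplicate wells in two independent experiments.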

Trichomonas vaginalis = assay: Antimicrobial activity against Trichomonas vaginalis G3 assessed as parasite death at 10 uM after 24 hrs; format: functional
Summary of the method: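 G3 strain grown in Diamond's medium at 37°C. Assay culture set up as 0.5 ml dense culture diluted into 5.0 ml complete medium. Compound at a final 10 µM for 24 h at 37°C. Motile cells counted by hemocytometer. Result is percent dead parasites relative to DMSO-treated cultures, from five separate experiments. Controls were untreated, DMSO and metronidazole.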

[8] = Cytotoxicity against BALB/c mouse peritoneal macrophages at 10 uM after 48 hrs hrs; format: cell-based; settings: macrophage
Plasmodium falciparum [9] = assay: Antimalarial activity against chloroquine-resistant Plasmodium falciparum FcB1R after 72 hrs; format: functional, organism-based
[10] = system: Trypanosoma brucei brucei; assay: Antimicrobial activity against Trypanosoma brucei brucei clone 427-221a at 1.56 uM; format: functional
MRC5 = assay: Toxicity against human MRC5 cells at 3.13 uM; format: cell-based; settings: mrc5, 3.13 µM
Leishmania major [11] = assay: Antileishmanial activity against Leishmania major MHOM/IL/81/FE/BNI amastigotes after 48 hrs at 1 uM; format: functional, organism-based; summary of the method: as §3

For `COc1ccc2nc3cc(Cl)ccc3c(NCCCCNCCCCCNCCCNc3c4ccc(Cl)cc4nc4ccc(OC)cc34)c2c1`, which EC50 (Plasmodium falciparum [1]) is on record?
Its EC50 is 125 nM.

And the EC50 (Plasmodium falciparum [2])?
The EC50 was 129 nM.

What about the EC50 [3] of the same compound?
Its EC50 is 1.9 nM.

What about the MIC [3] of the same compound?
The MIC was 1 µM (≈ 0.714 µg/mL).

And the MCC [4]?
The MCC was 10 µM.

What about the EC50 (HL-60) of the same compound?
The EC50 was 270 nM.

What about the “Ratio EC50” value [5] of the same compound?
Its value is 140.

What about the Ratio [6] of the same compound?
The Ratio was 10.

What about the Activity (Leishmania donovani) of the same compound?
The Activity was 98%.

And the EC50 (Leishmania major [7])?
Its EC50 is 600 nM.

And the Activity (Schistosoma mansoni)?
The Activity was “Active”.

And the EC50 (Entamoeba histolytica)?
The EC50 was 5000 nM.

And the Activity (Trichomonas vaginalis)?
The Activity was 66%.

And the Activity [8]?
Its Activity is “Toxic”.

With `COc1ccc2nc3cc(Cl)ccc3c(NCCNCCNc3c4ccc(Cl)cc4nc4ccc(OC)cc34)c2c1` as the compound, how does the EC50 (Plasmodium falciparum [1]) read?
The EC50 was 618 nM.

What about the EC50 (Plasmodium falciparum [2]) of the same compound?
Its EC50 is 791 nM.

What about the EC50 (Plasmodium falciparum [9]) of the same compound?
Its EC50 is 63 nM.

What about the EC50 [3] of the same compound?
Its EC50 is 218 nM.

What about the MIC [3] of the same compound?
Its MIC is 10 µM (≈ 5.87 µg/mL).

And the MCC [4]?
The MCC was greater than 10 µM.

And the EC50 (HL-60)?
The EC50 was 9470 nM.

What about the “Ratio EC50” value [5] of the same compound?
Its value is 43.

What about the Ratio [6] of the same compound?
The Ratio was greater than 1.

What about the Activity [10] of the same compound?
The Activity was 100%.

What about the Activity (MRC5) of the same compound?
Its Activity is 100%.

And the Activity (Leishmania donovani)?
Its Activity is 47%.

What about the EC50 (Entamoeba histolytica) of the same compound?
The EC50 was 5000 nM.

What about the Activity (Trichomonas vaginalis) of the same compound?
The Activity was 0%.

What about the Activity [8] of the same compound?
The Activity was “Toxic”.

What about the Activity (Leishmania major [11]) of the same compound?
Its Activity is “inactive”.

Which Activity (Leishmania donovani) does the source give for `C[C@@H]1[C@H](O)[C@@H](C)/C=C/C=C/C=C/C=C/C=C/C=C/C=C/[C@H](O[C@@H]2O[C@H](C)[C@@H](O)[C@H](N)[C@@H]2O)C[C@@H]2O[C@](O)(C[C@@H](O)C[C@@H](O)[C@H](O)CC[C@@H](O)C[C@@H](O)CC(=O)O[C@H]1C)C[C@H](O)[C@H]2C(=O)O` [AMPHOTERICIN B] here?
The Activity was 100%.

Which EC50 (Plasmodium falciparum [1]) does the source give for `COc1ccc2nc3cc(Cl)ccc3c(NCCCN3CCN(CCCNc4c5ccc(Cl)cc5nc5ccc(OC)cc45)CC3)c2c1` here?
Its EC50 is 64 nM.

What about the EC50 (Plasmodium falciparum [2]) of the same compound?
Its EC50 is 112 nM.

What about the EC50 (Plasmodium falciparum [9]) of the same compound?
The EC50 was 17 nM.

And the EC50 [3]?
Its EC50 is 1.8 nM.

And the MIC [3]?
The MIC was 0.1 µM (≈ 0.0684 µg/mL).

What about the MCC [4] of the same compound?
The MCC was 10 µM.

What about the EC50 (HL-60) of the same compound?
Its EC50 is 1480 nM.

What about the “Ratio EC50” value [5] of the same compound?
The value was 836.

What about the Ratio [6] of the same compound?
Its Ratio is 100.

What about the Activity [10] of the same compound?
Its Activity is 60%.

What about the Activity (MRC5) of the same compound?
Its Activity is 0%.

What about the Activity (Leishmania donovani) of the same compound?
The Activity was 46%.

And the EC50 (Entamoeba histolytica)?
Its EC50 is 5000 nM.

What about the Activity (Trichomonas vaginalis) of the same compound?
Its Activity is 10%.

And the Activity [8]?
Its Activity is “Toxic”.

What about the Activity (Leishmania major [11]) of the same compound?
Its Activity is “inactive”.

With `COc1ccc2nc3cc(Cl)ccc3c(NCCCNCCCNCCCNc3c4ccc(Cl)cc4nc4ccc(OC)cc34)c2c1` as the compound, how does the EC50 (Plasmodium falciparum [1]) read?
The EC50 was 121 nM.

What about the EC50 (Plasmodium falciparum [2]) of the same compound?
The EC50 was 147 nM.

What about the EC50 [3] of the same compound?
Its EC50 is 1.4 nM.

And the MIC [3]?
Its MIC is 1 µM (≈ 0.672 µg/mL).

And the MCC [4]?
The MCC was 10 µM.

What about the EC50 (HL-60) of the same compound?
The EC50 was 142 nM.

What about the “Ratio EC50” value [5] of the same compound?
The value was 98.

What about the Ratio [6] of the same compound?
The Ratio was 10.

What about the Activity (Leishmania donovani) of the same compound?
Its Activity is 73%.

And the EC50 (Leishmania major [7])?
Its EC50 is 3000 nM.

And the Activity (Schistosoma mansoni)?
The Activity was “Active”.

What about the EC50 (Entamoeba histolytica) of the same compound?
Its EC50 is 5000 nM.

And the Activity (Trichomonas vaginalis)?
Its Activity is 0%.

Which results are given for `Nc1nc(N)nc(Nc2ccc([As]3SCC(CO)S3)cc2)n1` (configuration not stated) [MELARSOPROL]?
EC50 [3]: 16 nM; MIC [3]: 0.1 µM; MCC [4]: 100 µM; EC50 (HL-60): 4270 nM; Ratio EC50 [5]: 267; Ratio [6]: >1000

Which EC50 (Plasmodium falciparum [1]) does the source give for `COc1ccc2nc3cc(Cl)ccc3c(NCCCCCCCCCCNc3c4ccc(Cl)cc4nc4ccc(OC)cc34)c2c1` here?
Its EC50 is 95 nM.

What about the EC50 (Plasmodium falciparum [2]) of the same compound?
Its EC50 is 116 nM.

And the EC50 (Plasmodium falciparum [9])?
The EC50 was 57 nM.

What about the EC50 [3] of the same compound?
The EC50 was 25 nM.

What about the MIC [3] of the same compound?
The MIC was 1 µM (≈ 0.656 µg/mL).

What about the MCC [4] of the same compound?
Its MCC is 10 µM.

And the EC50 (HL-60)?
Its EC50 is 3140 nM.

And the “Ratio EC50” value [5]?
Its value is 125.

And the Ratio [6]?
The Ratio was 10.

What about the Activity [10] of the same compound?
Its Activity is 100%.

What about the Activity (MRC5) of the same compound?
Its Activity is 0%.

What about the Activity (Leishmania donovani) of the same compound?
Its Activity is 96%.

What about the EC50 (Entamoeba histolytica) of the same compound?
The EC50 was 500 nM.

What about the Activity (Trichomonas vaginalis) of the same compound?
The Activity was 100%.

And the Activity [8]?
The Activity was “Toxic”.

What about the Activity (Leishmania major [11]) of the same compound?
Its Activity is “inactive”.

What does the source list for `CCCN(CCCCNc1c2ccc(Cl)cc2nc2ccc(OC)cc12)CCCNc1c2ccc(Cl)cc2nc2ccc(OC)cc12`?
EC50 (Plasmodium falciparum [1]): 120 nM; EC50 (Plasmodium falciparum [2]): 319 nM; EC50 [3]: 1.4 nM; MIC [3]: 1 µM (≈ 0.671 µg/mL); MCC [4]: 10 µM; EC50 (HL-60): 491 nM; Ratio EC50 [5]: 348; Ratio [6]: 10; Activity (Leishmania donovani): 99%; EC50 (Entamoeba histolytica): 5000 nM; Activity (Trichomonas vaginalis): 90%; Activity [8]: Toxic; Activity (Leishmania major [11]): inactive

Which results are given for `CCN(CC)CCCC(C)Nc1ccnc2cc(Cl)ccc12` (configuration not stated) [CHLOROQUINE]?
EC50 (Plasmodium falciparum [1]): 10 nM; EC50 (Plasmodium falciparum [2]): 293 nM
